Reference: ChEMBL document CHEMBL1148584, “Effect of polyamine homologation on the transport and biological properties of heterocyclic amidines” (J Med Chem, 2006)

What was measured:
L1210 [1] = test: Intracellular level of conjugate in L1210 cells in the presence of DFMO at 10 uM; type: functional, cell-based; details: Mus musculus
Summary of the method: (§1)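 L1210 cells in RPMI 1640/10% FCS with 2 mM aminoguanidine, seeded at 4 × 10⁴ cells/mL. Conjugate, with or without 5 mM DFMO, added at seeding; cells cultured 48 h, washed in cold NaCl, and extracted with 0.2 N HClO₄. Conjugate and free putrescine, spermidine and spermine quantified by ion-pair HPLC (UV 254 nm, fluorescence ex 345/em 455 nm); normalised to protein. Student's t-test, p<0.05.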

CHO [2] = test: Cellular uptake in CHO cells at 10 uM; type: ADME, cell-based, Cricetulus griseus; details: chinese hamster
Summary of the method: (§2)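 CHO (RPMI 1640, 10% FCS, 2 mM aminoguanidine) and CHO-MG (plus L-proline) cells seeded at 2 × 10⁵ cells/mL. Conjugate added 24 h after seeding and cells harvested 24 h later, then washed in cold 0.14 M NaCl and sonicated in 0.2 N HClO₄. Supernatant analysed by ion-pair reversed-phase HPLC (n-octanesulfonate), expressed as nmol/mg protein; mean ± SD of three determinations.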

CHO [3] = test: Cellular uptake in CHO cells at 5 uM; type: ADME, cell-based, Cricetulus griseus; details: chinese hamster; summary of the method: as §2
CHO-MG [4] = test: Cellular uptake in CHO-MG cells at 10 uM; type: ADME, cell-based, Cricetulus griseus; details: chinese hamster; summary of the method: as §2
CHO-MG [5] = test: Cellular uptake in CHO-MG cells at 5 uM; type: ADME, cell-based, Cricetulus griseus; details: chinese hamster; summary of the method: as §2
CHO-MG [6] = test: Selectivity for uptake in CHO cell line over CHO-MG cell line at 10 uM; type: functional, cell-based; details: Cricetulus griseus
Summary of the method: (§3)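 Ratio of intracellular conjugate level in CHO over CHO-MG cells. Both lines were exposed to conjugate 24 h after seeding at 2 × 10⁵ cells/mL, for 24 h with 2 mM aminoguanidine in the medium. Levels were measured by ion-pair HPLC of perchloric extracts and normalised to protein (nmol/mg).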

[7] = Selectivity for uptake in CHO cell line over CHO-MG cell line at 5 uM; type: functional, Cricetulus griseus; summary of the method: as §3
L1210 [8] = test: Intracellular level of putrescine in L1210 cells in the absence of DFMO at 10 uM; type: functional, cell-based; details: Mus musculus; summary of the method: as §1
L1210 [9] = test: Intracellular level of spermine in L1210 cells in the absence of DFMO at 10 uM; type: functional, cell-based; details: Mus musculus; summary of the method: as §1
L1210 [10] = test: Intracellular level of conjugate in L1210 cells in the absence of DFMO at 10 uM; type: functional, cell-based; details: Mus musculus; summary of the method: as §1
L1210 [11] = test: Intracellular level of spermine in L1210 cells in the presence of DFMO at 10 uM; type: functional, cell-based; details: Mus musculus; summary of the method: as §1
Phosphodiesterase 1 = Phosphodiesterase 1 (Bos taurus, UniProt Q01061+P14100); test: Inhibition of bovine calmodulin-activated cAMP dependent phosphodiesterase; type: protein assay
Summary of the method: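 Crude bovine heart PDE preparation containing calmodulin and Ca²⁺ (0.2 milliunit). Incubated 20 min at 37 °C with 0.1 mM [8-³H]cAMP and graded drug concentrations in 30 mM Tris-HCl, 3 mM MgSO₄, 0.6 mM AMP. Stopped with ZnSO₄; Ba(OH)₂ precipitated AMP with BaSO₄; supernatant radioactivity counted. IC50 is the concentration giving 50% inhibition.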

L1210 [12] = test: Intracellular level of spermidine in L1210 cells in the absence of DFMO at 10 uM; type: functional, cell-based; details: Mus musculus; summary of the method: as §1
L1210 [13] = test: Intracellular level of spermidine in L1210 cells in the presence of DFMO at 10 uM; type: functional, cell-based; details: Mus musculus; summary of the method: as §1

Structure (SMILES)	Drug uptake (L1210 [1]) [nmol/mg]	Drug uptake (CHO [2]) [nmol/mg]	Drug uptake (CHO [3]) [nmol/mg]	Drug uptake (CHO-MG [4]) [nmol/mg]	Drug uptake (CHO-MG [5]) [nmol/mg]	Ratio (CHO-MG [6])	Selectivity ratio [7]	Drug uptake (L1210 [8]) [nmol/mg]	Drug uptake (L1210 [9]) [nmol/mg]	Drug uptake (L1210 [10]) [nmol/mg]	Drug uptake (L1210 [11]) [nmol/mg]	IC50 (Phosphodiesterase 1) [µM]	Drug uptake (L1210 [12]) [nmol/mg]	Drug uptake (L1210 [13]) [nmol/mg]
NCCCCNC1=Nc2ccccc2CC1	0.34	2.1	1.2	0.37	0.26	5.7	4.6	1.8	12.5	0.26	16.5	> 500	21	0.94
NCCCNCCCCNCCCNC1=Nc2ccccc2CC1	2.4	0.029	0.029	0.022	0.029	1.3	1	0.33	13.9	1.5	13.9	> 500	8.1	4.2
